# From PubChem BioAssay
# Beta2AR agonist = agonists of human beta-2 adrenergic receptor inducing internalization; P07550; Am2.2-beta2AR cells, FAP receptor internalization, flow cytometry; response, % (concentration not given with the values); 340,000 tested, 0.43% active;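 active means response above a set limit, near 3 SD of response in nonfluorescent compounds, cut at about 42% in these data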
# Dynein cargo inh = dynein cargo transport inhibition; 3617.4 mouse cells, GR-EGFP nuclear translocation imaging; test concentration mostly 20 µM; stimulated with dexamethasone, 1 µM; hits give low values; z-score, hits read low; 220,000 tested, 0.47% active;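 active means plate z-score of nuclear minus cytoplasmic receptor signal below a set negative limit, without overly bright fluorescence or cell loss, cut at about -3.5 in these data, passing the limit was not always enough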;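 further: z-score of nuclear minus cytoplasmic ring GR-EGFP intensity difference per well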
#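 Also added: dexamethasone, 1.0 µM final. Medium: tet-free, stripped-serum medium. Detection: fixed, Hoechst-stained cells imaged at 10x for EGFP. Read-out: nuclear-to-cytoplasmic GR-EGFP distribution per well. Times: induction 48 h, compound 1 h, agonist 30 min.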
# ABHD5-PLIN5 inh = inhibitors of human ABHD5-perilipin-5 interaction | Q00G26+Q8WTS1 | Split G. princeps luciferase complementation, luminescence, 4 h | inhibition, % at 4 µM | 360,000 tested, 0.78% active;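 active means inhibition above the mean inhibition across every tested compound plus 3 SD, cut at about 22% in these data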;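 further: 0% = DMSO only wells and the 100% control is not disclosed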
# NOD2 RIPK2 PPI = NOD2-RIPK2 protein interaction inhibition; inhibition, % at 4.98 µM; 360,000 tested, 0.38% active; CHO BLA complementation NOD2-RIPK2, CCF4 ratio; AID 624267; O43353; in the data active means inhibition above about 21%;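 further: 0% = vehicle only and 100% = reference blocker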
# TLR4 MyD88 comp = TLR4-MyD88 interaction inhibition in cells; O00206+Q99836; HeLa CL3-4 TLR4/MyD88 BLA complementation, FRET ratio; inhibition, % at 8.4 µM; 200,000 tested, 0.18% active; AID 861; in the data active means inhibition above about 25%;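 further: 0% = vehicle and 100% = reference inhibitor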
# TLR9-MyD88 block = blocks human TLR9 binding to MyD88; 340,000 tested, 0.21% active; CHO BLA complementation TLR9-MyD88, CCF4 FRET ratio; AID 504734; inhibition, % at 4.98 µM; Q9NR96+Q99836;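 active means inhibition above the mean over all tested compounds plus 3 SD, cut at about 21% in these data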;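 further: 0% = DMSO only wells and 100% = clavulanate BLA inhibitor control wells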
# Dynein confirm = dynein cargo transport inhibition, confirmation | 3617.4 GR-EGFP nuclear translocation imaging, dexamethasone-induced | AID 463116 | calls only at 20 µM | 1,000 tested, 69% active | shares compounds with Dynein cargo inh;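 active means inhibition of receptor movement into the nucleus at or above a set limit in both runs, with normal cell brightness and cell count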;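 further: dexamethasone at 1 µM final in well for 30 min; nuclear minus cytoplasmic GR-EGFP mean intensity difference in channel 2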
# Beta2AR ag CP1 = activates human beta-2 adrenergic receptor; Am2.2-beta2AR cells, FAP surface receptor, flow cytometry; hits give low values; shares compounds with Beta2AR agonist; percent response (surface receptor), % at 10 µM; 1,100 tested, 25% active; AID 540358;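 active means surface receptor percent response at or below 58%, roughly 3 SD from nonfluorescent compounds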
# FAP fluor counter = fluorescence artifact in beta-2AR agonist FAP counterscreen | Am2.2 cells, FAP fluorogen flow cytometry; hits give low values | 1,100 tested, under 10 active | shares compounds with Beta2AR agonist | calls only at 10 µM;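 active means percent response below a set limit in fluorescence channel 1 and below 50% in channel 8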
# TLR9-MyD88 conf = TLR9-MyD88 interaction inhibition, confirmation | shares compounds with TLR9-MyD88 block | CHO TLR9/MyD88 BLA complementation, CCF4 FRET ratio | inhibition, % at 4.98 µM | 680 tested, 51% active | AID 540250;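 active means mean inhibition across three repeats above about 21% taken from the earlier screen, limit read from the data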;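 further: blue over green emission ratio reports constitutive TLR9 MyD88 association via BLA complementation; 0% = DMSO vehicle wells and 100% = clavulanate BLA inhibitor wells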
# BLA counter-1 = counter-screen for TLR9-MyD88 inhibitors: non-selective beta-lactamase inhibitors; inhibition, % at 4.98 µM; 680 tested, 7% active; shares compounds with TLR9-MyD88 block; CHO-BLA cells, CCF4 FRET ratio, BLA reporter;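 active means mean inhibition above a 50% cutoff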;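 further: counterscreen of TLR9-MyD88 hits on CMV-driven BLA in CHO-K1 cells; 0% = DMSO alone and 100% = clavulanate blocking BLA; higher means less blue over green ratio so more BLA blockade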
# TLR9 CHO tox = CHO cell toxicity counter-screen for TLR9-MyD88 inhibitors. shares compounds with TLR9-MyD88 block. TLR9-MyD88 CHO cells cytotoxicity, luminescence. inhibition, % at 4.98 µM. 680 tested, 39% active. AID 588336; in the data active means inhibition above about 11%
# ABHD5 PLIN5 conf = confirmation of human ABHD5-PLIN5 interaction inhibitors | shares compounds with ABHD5-PLIN5 inh | 2,200 tested, 67% active | inhibition, % at 4 µM | biochemical ABHD5-PLIN5 interaction, luminescence; in the data active means inhibition above about 23%;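 further: 0% = DMSO vehicle wells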
# HNF4 counter = HNF4 split-luciferase signal hit, counter-screen; shares compounds with ABHD5-PLIN5 inh; HNF4 dimerization, luminescence, biochemical; inhibition, % at 4 µM; 2,200 tested, 77% active; AID 651674;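 active means mean inhibition across replicate wells exceeding the computed hit threshold, cut at about 13% in these data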;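 further: light from luciferase halves that rejoin when HNF4 fusion proteins dimerize; 0% = DMSO only wells and the 100% control is not given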
# NOD2-RIPK2 conf = confirmation of human NOD2-RIPK2 interaction inhibitors | inhibition, % at 4.98 µM | shares compounds with NOD2 RIPK2 PPI | 1,200 tested, 70% active | CHO cells, NOD2-RIPK2 BLA complementation, CCF4 FRET;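 active means mean inhibition across replicates above a set limit taken from the earlier primary screen, cut at about 21% in these data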;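 further: 0% = DMSO-only wells and the high end = clavulanate BLA-blocked wells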
# BLA counter-2 = NOD2-RIPK2 counterscreen BLA reporter activity. CHO BLA reporter, CCF4 FRET ratio. inhibition, % at 4.98 µM. shares compounds with NOD2 RIPK2 PPI. 1,200 tested, 57% active;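 active means mean inhibition above the low-control mean inhibition plus three low-control SD, cut at about 11% in these data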;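 further: 0% = DMSO only wells and 100% = clavulanate high control wells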
# * marks the source's active call; other numbers are inactive results; i = inactive; / = no result given; + = active, no number. Shown are actives, neighbours in structure and some others; about 1.6% of the full set was active somewhere.
SMILES,Beta2AR agonist,Dynein cargo inh,ABHD5-PLIN5 inh,NOD2 RIPK2 PPI,TLR4 MyD88 comp,TLR9-MyD88 block,Dynein confirm,NOD2-RIPK2 conf,BLA counter-2,others
COc1ccc(-n2nc(C#N)c(Cl)cc2=O)cc1,90*,-5.9*,5,49*,17,/,+,56*,8,
CCOc1ccc(CN(C)c2nc(-c3cccnc3)nc3ccccc23)cc1OC,-3,/,3,6,/,2,/,/,/,Beta2AR ag CP1=129;FAP fluor counter=i
CC(C)Oc1ccccc1OC1(C)CCN(Cc2ccc(OC(F)(F)F)cc2)C1 (configuration not stated),/,/,-3,-10,/,/,/,/,/,
CCCCNc1ccc2c3c(cccc13)C(=O)N(CCCC)C2=O,/,-6.1*,16,63*,/,67*,+,77*,79*,TLR9-MyD88 conf=50*;BLA counter-1=49;TLR9 CHO tox=11*
O=[N+]([O-])c1ccc(N2CCN(c3ccc(Cl)nn3)CC2)cc1NC1CC1,-3,-8.4,-8,-6,0,4,i,/,/,
CC1(C)CC(N=c2cc(-c3ccccc3)oc3ccc(Cl)cc23)CC(C)(C)N1,40,-3.5*,29*,-10,5,4,i,/,/,ABHD5 PLIN5 conf=6;HNF4 counter=10
Cc1cc(Br)ccc1OCc1nnc(-c2ccccc2)o1,-4,/,-4,-8,/,/,/,/,/,Beta2AR ag CP1=118;FAP fluor counter=i
COc1cc(/C=C2/C(=O)NN(c3ccc(Cl)cc3)C2=O)ccc1OC(=O)c1ccco1,10,-0.27,-3,-7,13,4,/,/,/,
O=C(NCCCN1CCN(CCCNC(=O)c2ccc(F)cc2)CC1)c1ccc(F)cc1,-9,-0.89,3,-1,-4,-9,/,/,/,Beta2AR ag CP1=125;FAP fluor counter=i
COc1cccc(-c2ccc3c(c2)O[C@@H](CN(C)C(=O)C2CCOCC2)[C@H](C)CN([C@H](C)CO)S3(=O)=O)c1,/,/,3,4,/,-2,/,/,/,
O=C(CSc1n[nH]c(=O)n1C1CC1)c1c[nH]c2ccccc12,8,/,-5,-1,/,-13,/,/,/,
O=S(=O)(c1cnc(Cl)c(Br)c1)N1CCc2ccccc21,56*,-4.7*,-2,27*,/,12,+,35*,5,
O=C(/C=C/c1cccnc1)/C=C/c1cccnc1,67*,-6.4*,95*,23*,/,7,+,48*,4,ABHD5 PLIN5 conf=102*;HNF4 counter=108*
CCCC(=O)N(C1CC(C)C(C#N)(C#N)C1(C#N)C#N)N(C)C (configuration not stated),43*,-5.3*,36*,57*,/,0,i,92*,14*,Beta2AR ag CP1=34*;FAP fluor counter=i;ABHD5 PLIN5 conf=59*;HNF4 counter=101*
N#CCC(=O)Nc1ccc(C(=O)NCCC(c2ccccc2)c2ccccc2)cc1,-9,/,5,1,/,11,/,/,/,
Cc1ccc(NN2C(=O)C=C(c3ccccc3)C2=O)cc1,/,-4.5*,92*,84*,-3,/,+,86*,1,ABHD5 PLIN5 conf=100*;HNF4 counter=105*
O=C(/C=C/c1cccc([N+](=O)[O-])c1)Nc1cccc(NC(=O)c2ccco2)c1,11,-1.1,12,1,6,-5,/,/,/,
O=c1c(Cl)c(Cl)cnn1-c1ccccc1,34,-4.6*,10,23*,24,24*,+,35*,9,TLR9-MyD88 conf=21*;BLA counter-1=13;TLR9 CHO tox=98*
N#C/C(=C/c1ccc(N2CCCCCC2)o1)c1ccc(Cl)cc1,-918,-6.1,78*,39*,21,24*,i,28*,14*,TLR9-MyD88 conf=9;BLA counter-1=9;TLR9 CHO tox=84*;ABHD5 PLIN5 conf=82*;HNF4 counter=111*
COc1ccc(NC(=O)/C(Cl)=C(/Cl)S(=O)(=O)Cc2ccccc2)cn1,37,-5.6*,49*,56*,10,28*,+,68*,23*,TLR9-MyD88 conf=21*;BLA counter-1=20;TLR9 CHO tox=99*
O=C(Nc1ccc2c(c1)OCO2)c1cc(C2CCCN(C(=O)C3CCCCC3)C2)on1 (configuration not stated),/,/,-11,-4,/,/,/,/,/,
COc1ccc([C@H]2N[C@]3(CCCN(Cc4ccc(F)cc4)C3=O)[C@H]3C(=O)N(C)C(=O)[C@@H]23)cc1,/,/,0,0,/,1,/,/,/,
COc1cccc(CNCc2ccc(OC)cc2OC)c1,-1,/,-9,-5,/,3,/,/,/,
CCN1C/C(=C/c2ccc(N3CCOCC3)cc2)C(=O)/C(=C/c2ccc(N3CCOCC3)cc2)C1,-2,-3.6,58*,23*,20,8,+,39*,34*,
COc1cccc(/C=N/NC(=S)Nc2cccc(S(=O)(=O)N(C)C)c2)c1,-2,-0.39,-7,-8,/,1,/,/,/,Beta2AR ag CP1=131;FAP fluor counter=i
CCCc1ccc(OCc2nc(-c3ccc(NC(=O)c4cccs4)cc3)no2)cc1,-5,0.73,0,-6,9,7,/,/,/,Beta2AR ag CP1=75;FAP fluor counter=i
COc1ccc([N+](=O)[O-])c(S(=O)(=O)c2ccccc2)n1,51*,-5.5*,53*,33*,/,/,+,59*,-4,
COc1ccc([N+](=O)[O-])c(S(=O)(=O)c2ccc(Cl)cc2)n1,41,-4.9*,39*,21*,/,-3,+,48*,-11,
CCc1cccc2c1NC1(CCCC1)CC2C (configuration not stated),3,0.062,2,-12,/,6,/,/,/,Beta2AR ag CP1=106;FAP fluor counter=i
COc1ccc(NC(=O)COC(=O)CN2C(=O)C3CCCCC3C2=O)cc1 (configuration not stated),/,/,-1,-1,/,12,/,/,/,
